# ChEMBL document CHEMBL2346655, “Synthesis and in vitro biological evaluation of 2,6,9-trisubstituted purines targeting multiple cyclin-dependent kinases” (Eur J Med Chem, 2013)
# Calls of active or inactive are those of the source. No cut-off for these calls is given here.
# Legend:
# HCT-116 [1] = assay: Cell cycle arrest in human HCT116 cells assessed as accumulation at subG1 phase at 1 uM after 24 hrs by propidium iodide staining-based flow cytometric analysis (reference value: 1.4%); type: functional
# Method in brief: (§1)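 Sub-confluent cells treated at several concentrations for 24 h, then pulsed with 10 μM BrdU for 30 min at 37 °C before harvest. Cells were PBS-washed, fixed in 70% ethanol, denatured in 2 M HCl and neutralized. Stained with fluorescein anti-BrdU and propidium iodide; DNA content read by flow cytometry with 488 nm excitation.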
# HCT-116 [2] = assay: Cell cycle arrest in human HCT116 cells assessed as accumulation at G2/M phase at 0.2 uM after 24 hrs by propidium iodide staining-based flow cytometric analysis (reference value: 19.6%); type: functional; method in brief: as §1
# G-361 = assay: Ratio of roscovitine IC50 to compound IC50 for human G361 cells; type: functional
# Method in brief: (§2)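 Cytotoxicity IC50s underlying the ratio: cells treated in triplicate with three-fold compound dilutions for 72 h, then Calcein AM added and live-cell fluorescence read at 485/538 nm (ex/em).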
# HOS [3] = assay: Ratio of roscovitine IC50 to compound IC50 for human HOS cells; type: functional; method in brief: as §2
# CCRF-CEM = assay: Ratio of roscovitine IC50 to compound IC50 for human CEM cells; type: functional; method in brief: as §2
# MCF7 [4] = assay: Ratio of roscovitine IC50 to compound IC50 for human MCF7 cells; type: functional; method in brief: as §2
# K562 [5] = assay: Ratio of roscovitine IC50 to compound IC50 for human K562 cells; type: functional; method in brief: as §2
# HOS [6] = assay: Cytotoxicity against human HOS cells assessed as reduction in number of viable cells after 72 hrs by fluorescence assay; type: functional, cell-based
# Method in brief: (§3)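 Three-fold compound dilutions tested in triplicate on cultured cells for 72 h. Viable cells detected by adding Calcein AM and reading fluorescence at 485/538 nm (ex/em).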
# HCT-116 [7] = assay: Cytotoxicity against human HCT116 cells assessed as reduction in number of viable cells after 72 hrs by fluorescence assay; type: functional, cell-based; settings: HCT-116, 72 h; method in brief: as §3
# MCF7 [8] = assay: Cytotoxicity against human MCF7 cells assessed as reduction in number of viable cells after 72 hrs by fluorescence assay; type: functional, cell-based; settings: MCF7, 72 h; method in brief: as §3
# K562 [9] = assay: Cytotoxicity against human K562 cells assessed as reduction in number of viable cells after 72 hrs by fluorescence assay; type: functional, cell-based; settings: K562, 72 h; method in brief: as §3
# HCT-116 [10] = assay: Induction of apoptosis in human HCT116 cells assessed as decrease in MCL1 level after 24 hrs by immunoblotting analysis; type: functional, cell-based
# Method in brief: (§4)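 Cells were treated for 24 h, harvested directly into Laemmli sample buffer, and run on SDS-PAGE. Proteins were blotted to nitrocellulose, blocked, probed overnight with primary antibodies, then with peroxidase-linked secondaries. Bands were detected by ECL with a CCD camera. PCNA and tubulin served as loading references.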
# K562 [11] = assay: Induction of apoptosis in human K562 cells assessed as caspase-3 activation up to 5 uM after 24 hrs by immunoblotting analysis; type: functional, cell-based; method in brief: as §4
# HCT-116 [12] = assay: Induction of apoptosis in human HCT116 cells assessed as caspase-3 activation up to 5 uM after 24 hrs by immunoblotting analysis; type: functional, cell-based; method in brief: as §4
# [13] = biological target: T1, CDK9/cyclin T1 (Homo sapiens) (UniProt O60563+P50750); assay: Inhibition of CDK9/CyclinT1 in human ARN8 cells assessed as increase in p53-dependent transcriptional activity at 2 uM after 24 hrs by beta-galactosidase reporter gene assay; type: cell-based
# Method in brief: (§5)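 Arn-8 human melanoma cells stably carrying p53-responsive pRGCΔfoslacZ reporter; 24 h compound exposure, then permeabilized with 0.3% Triton X-100 for 15 min. 4-Methylumbelliferon-β-D-galactopyranoside added (80 μM final); fluorescence read at 355/460 nm (ex/em) after 1 h as β-galactosidase activity.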
# [14] = biological target: T1, CDK9/cyclin T1 (Homo sapiens); assay: Inhibition of CDK9/CyclinT1 in human ARN8 cells assessed as increase in p53-dependent transcriptional activity after 24 hrs by beta-galactosidase reporter gene assay; type: cell-based; method in brief: as §5
# [15] = biological target: T1, CDK9/cyclin T1 (Homo sapiens); assay: Inhibition of CDK9/CyclinT1 in human HCT116 cells assessed as decrease in Mdm2 expression at 1 to 5 uM after 24 hrs by immunoblotting analysis; type: cell-based; settings: HCT-116
# Method in brief: (§6)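 Immunoblot: cells lysed by harvesting in Laemmli sample buffer, proteins run on SDS-PAGE, electroblotted to nitrocellulose, blocked, primary antibodies overnight, peroxidase-conjugated secondaries, ECL detection by CCD camera. Antibodies included anti-phospho RNA polymerase II (S2), anti-RNA polymerase II (ARNA-3), anti-p53 (DO-1), anti-p21waf1 (118), anti-PCNA.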
# [16] = biological target: T1, CDK9/cyclin T1 (Homo sapiens); assay: Inhibition of CDK9/CyclinT1 in human HCT116 cells assessed as increase in p53 expression at 1 to 5 uM after 24 hrs by immunoblotting analysis; type: cell-based; settings: HCT-116; method in brief: as §6
# [17] = biological target: T1, CDK9/cyclin T1 (Homo sapiens); assay: Inhibition of CDK9/CyclinT1-mediated phosphorylation of RNA polymerase 2 at Ser5 in human K562 cells up to 25 uM after 24 hrs by immunoblotting analysis; type: cell-based; method in brief: as §6
# [18] = biological target: Cyclin-dependent kinase 7/ cyclin H (Homo sapiens) (UniProt P51946+P50613); assay: Inhibition of CDK7/CyclinH/MAT1-mediated phosphorylation of RNA polymerase 2 at Ser2 in human HCT116 cells up to 25 uM after 24 hrs by immunoblotting analysis; type: cell-based; settings: HCT-116
# Method in brief: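 Treated cells were lysed in Laemmli buffer and separated by SDS-PAGE, then transferred to nitrocellulose. Blots were probed overnight with phospho-RNA polymerase II (S2) and total RNA polymerase II (clone ARNA-3) antibodies, followed by peroxidase secondaries. Signal was developed by ECL on a CCD camera.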
# K562 [19] = assay: Cell cycle arrest in human K562 cells assessed as accumulation at S phase after 24 hrs by BrdU incorporation assay; type: functional, cell-based
# Method in brief: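 Sub-confluent cells were exposed to compound for 24 h, then pulse-labeled with 10 μM BrdU for 30 min at 37 °C. After ethanol (70%) fixation and 2 M HCl denaturation, cells were stained with fluorescein anti-BrdU antibody plus propidium iodide. The BrdU-positive S-phase fraction was quantified by flow cytometry (488 nm laser).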
# K562 [20] = assay: Cell cycle arrest in human K562 cells assessed as accumulation at G2/M phase at 5 uM after 24 hrs by propidium iodide staining-based flow cytometric analysis (reference value: 13.8%); type: functional; method in brief: as §1
# K562 [21] = assay: Cell cycle arrest in human K562 cells assessed as accumulation at S phase at 5 uM after 24 hrs by propidium iodide staining-based flow cytometric analysis (reference value: 38.8%); type: functional; method in brief: as §1
# K562 [22] = assay: Cell cycle arrest in human K562 cells assessed as accumulation at G1 phase at 0.2 uM after 24 hrs by propidium iodide staining-based flow cytometric analysis (reference value: 47.3%); type: functional; method in brief: as §1
# K562 [23] = assay: Cell cycle arrest in human K562 cells assessed as accumulation at subG1 phase at 0.2 uM after 24 hrs by propidium iodide staining-based flow cytometric analysis (reference value: 2.4%); type: functional; method in brief: as §1
# HCT-116 [24] = assay: Cell cycle arrest in human HCT116 cells assessed as accumulation at G2/M phase at 5 uM after 24 hrs by propidium iodide staining-based flow cytometric analysis (reference value: 19.6%); type: functional; method in brief: as §1
# HCT-116 [25] = assay: Cell cycle arrest in human HCT116 cells assessed as accumulation at G1 phase at 5 uM after 24 hrs by propidium iodide staining-based flow cytometric analysis (reference value: 48.8%); type: functional; method in brief: as §1
# HCT-116 [26] = assay: Cell cycle arrest in human HCT116 cells assessed as accumulation at S phase at 1 uM after 24 hrs by propidium iodide staining-based flow cytometric analysis (reference value: 31.6%); type: functional; method in brief: as §1
smiles,measurement,setting,value
CC[C@@H](Nc1nc(NCc2cc(Cl)ccc2O)c2ncn(C(C)C)c2n1)C(C)O (mixture of isomers),Activity,HCT-116 [1],3.3%
same,Activity,HCT-116 [2],23.4%
same,Ratio IC50,G-361,>9
same,Ratio IC50,HOS [3],>9
same,Ratio IC50,CCRF-CEM,>9
same,Ratio IC50,MCF7 [4],>9
same,Ratio IC50,K562 [5],>9
same,IC50,HOS [6],2.7 µM
same,IC50,HCT-116 [7],2 µM
same,IC50,MCF7 [8],2.6 µM
same,IC50,K562 [9],3.3 µM
same,Activity,HCT-116 [10],Dose-dependent effect
same,Activity,K562 [11],inactive
same,Activity,HCT-116 [12],inactive
same,inhibition,[13],Active
same,inhibition,[14],Dose-dependent effect
same,inhibition,[15],Active
same,inhibition,[16],Active
same,inhibition,[17],Active
same,inhibition,[18],Active
same,Activity,K562 [19],Dose-dependent effect
same,Activity,K562 [20],31.5%
same,Activity,K562 [21],27.8%
same,Activity,K562 [22],34.7%
same,Activity,K562 [23],2.8%
same,Activity,HCT-116 [24],37.9%
same,Activity,HCT-116 [25],29.5%
same,Activity,HCT-116 [26],28.8%
